According to ChEMBL document CHEMBL4020721 (Eur J Med Chem, 2017):

Experiments:
[1] = Intrinsic clearance in rat liver microsomes assessed per mg protein at 1 uM preincubated for 5 mins followed by NADPH addition measured after 5 to 30 mins by LC-MS/MS analysis; format: ADME, microsome; conditions: read-out: CLH
Method in brief: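 Microsomes (0.5 mg/ml) with 1 µM compound were preincubated 5 min at 37°C in 100 mM phosphate buffer pH 7.4, then started with 1 mM NADPH. Samples were taken at 0, 5, 10 and 30 min, quenched with acetonitrile/tinidazole and run by LC-MS/MS. CLint = k / microsomal protein concentration. Midazolam was the positive control.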

[2] = target: Tyrosine-protein kinase ABL1 (Homo sapiens, UniProt P00519); assay: Inhibition of ABL (unknown origin) using FAM-labeled peptide as substrate preincubated for 5 to 10 mins followed by substrate/ATP addition measured after 30 to 60 mins by mobility shift assay
Method in brief: (§1)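 Caliper mobility-shift assay with FAM-labeled peptide substrate. Buffer: 50 mM HEPES pH 7.5, 0.0015% Brij-35, 10 mM MgCl2, 2 mM DTT, with kinase-specific enzyme levels. […] Incubation was 30-60 min at 28°C, stopped with EDTA buffer. Read-out was % conversion.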

Mus musculus [3] = assay: Toxicity in BALB/c athymic nude mouse xenografted with human NCI-H1993 cells assessed as apparent toxicity parameters at 0.1 to 10 mg/kg, po administered once daily for 3 weeks; format: organism-based; conditions: in vivo, 504 h
NCI-H1993 [4] = assay: Antitumor activity against human NCI-H1993 cells xenografted in BALB/c athymic nude mouse assessed as tumor growth inhibition at 0.1 mg/kg, po administered once daily for 3 weeks; format: functional; conditions: 504 h, read-out: TGI
Method in brief: (§2)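 BALB/c nude mice, 5-6 weeks old, kept under SPF conditions, received 7×10^6 NCI-H1993 cells s.c. in the right flank. At 150-250 mm³ they were sorted and randomized, n=7 per group, with vehicle controls. Dosing was oral, once daily for 3 weeks. […] Mean±SEM, Student's t-test.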

[5] = target: Macrophage-stimulating protein receptor (Homo sapiens, UniProt Q04912); assay: Inhibition of RON (unknown origin) using FAM-labeled peptide as substrate preincubated for 5 to 10 mins followed by substrate/ATP addition measured after 30 to 60 mins by mobility shift assay; method in brief: as §1
Macrophage-stimulating protein receptor, sequence (Q04912 25-304 limits assumed): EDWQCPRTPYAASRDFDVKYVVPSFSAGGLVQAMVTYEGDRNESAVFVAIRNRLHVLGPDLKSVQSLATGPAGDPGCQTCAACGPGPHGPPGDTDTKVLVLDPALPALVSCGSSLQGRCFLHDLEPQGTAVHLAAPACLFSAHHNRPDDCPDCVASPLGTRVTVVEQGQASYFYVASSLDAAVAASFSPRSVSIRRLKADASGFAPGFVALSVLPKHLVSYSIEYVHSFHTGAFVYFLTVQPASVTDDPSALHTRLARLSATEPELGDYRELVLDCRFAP
Macrophage-stimulating protein receptor, sequence (Q04912 310-1400 limits assumed): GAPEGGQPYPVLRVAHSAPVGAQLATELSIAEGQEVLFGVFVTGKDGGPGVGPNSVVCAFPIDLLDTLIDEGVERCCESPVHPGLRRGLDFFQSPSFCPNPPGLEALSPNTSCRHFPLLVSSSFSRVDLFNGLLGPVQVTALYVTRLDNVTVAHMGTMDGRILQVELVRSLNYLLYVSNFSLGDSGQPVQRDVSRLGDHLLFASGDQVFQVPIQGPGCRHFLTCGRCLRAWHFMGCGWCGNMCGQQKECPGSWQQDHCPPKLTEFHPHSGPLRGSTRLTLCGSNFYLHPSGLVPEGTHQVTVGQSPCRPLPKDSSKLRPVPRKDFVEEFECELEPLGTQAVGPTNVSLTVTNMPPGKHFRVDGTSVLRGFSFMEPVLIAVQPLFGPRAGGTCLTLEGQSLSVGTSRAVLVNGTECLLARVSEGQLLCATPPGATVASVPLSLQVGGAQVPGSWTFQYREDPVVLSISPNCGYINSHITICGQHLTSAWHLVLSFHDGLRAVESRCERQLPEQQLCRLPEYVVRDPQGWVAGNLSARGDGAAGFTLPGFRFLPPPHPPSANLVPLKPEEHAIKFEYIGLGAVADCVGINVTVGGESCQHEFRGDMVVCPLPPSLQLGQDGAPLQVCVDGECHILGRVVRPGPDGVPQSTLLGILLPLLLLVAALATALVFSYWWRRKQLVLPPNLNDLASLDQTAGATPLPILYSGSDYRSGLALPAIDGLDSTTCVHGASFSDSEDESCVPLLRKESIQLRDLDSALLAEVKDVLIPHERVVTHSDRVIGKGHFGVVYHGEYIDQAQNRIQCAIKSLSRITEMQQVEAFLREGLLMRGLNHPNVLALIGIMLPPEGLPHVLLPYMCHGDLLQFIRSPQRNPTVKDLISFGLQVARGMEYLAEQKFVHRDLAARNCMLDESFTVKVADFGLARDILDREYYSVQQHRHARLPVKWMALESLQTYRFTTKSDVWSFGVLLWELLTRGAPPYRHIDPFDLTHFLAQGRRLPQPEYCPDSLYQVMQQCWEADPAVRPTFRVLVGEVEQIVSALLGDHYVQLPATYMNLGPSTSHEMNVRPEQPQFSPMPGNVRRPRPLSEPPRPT

[6] = Drug recovery in human liver microsomes at 1 uM measured after 30 mins by LC-MS/MS analysis; format: ADME, microsome; conditions: liver microsomes, read-out: Drug recovery
Method in brief: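 Liver microsomes (0.5 mg/ml) were incubated with 1 µM compound at 37°C in 100 mM phosphate buffer pH 7.4 without NADPH for 30 min. Reactions were quenched with acetonitrile/tinidazole internal standard and analysed by LC-MS/MS. Recovery (%) was taken from the compound/internal standard peak area ratio.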

[7] = target: Hepatocyte growth factor receptor (Homo sapiens, UniProt P08581); assay: Inhibition of c-MET (unknown origin) using TK substrate-biotin peptide as substrate preincubated for 5 to 10 mins followed by ATP addition measured after 30 mins by HTRF assay
Hepatocyte growth factor receptor, sequence (P08581 whole entry): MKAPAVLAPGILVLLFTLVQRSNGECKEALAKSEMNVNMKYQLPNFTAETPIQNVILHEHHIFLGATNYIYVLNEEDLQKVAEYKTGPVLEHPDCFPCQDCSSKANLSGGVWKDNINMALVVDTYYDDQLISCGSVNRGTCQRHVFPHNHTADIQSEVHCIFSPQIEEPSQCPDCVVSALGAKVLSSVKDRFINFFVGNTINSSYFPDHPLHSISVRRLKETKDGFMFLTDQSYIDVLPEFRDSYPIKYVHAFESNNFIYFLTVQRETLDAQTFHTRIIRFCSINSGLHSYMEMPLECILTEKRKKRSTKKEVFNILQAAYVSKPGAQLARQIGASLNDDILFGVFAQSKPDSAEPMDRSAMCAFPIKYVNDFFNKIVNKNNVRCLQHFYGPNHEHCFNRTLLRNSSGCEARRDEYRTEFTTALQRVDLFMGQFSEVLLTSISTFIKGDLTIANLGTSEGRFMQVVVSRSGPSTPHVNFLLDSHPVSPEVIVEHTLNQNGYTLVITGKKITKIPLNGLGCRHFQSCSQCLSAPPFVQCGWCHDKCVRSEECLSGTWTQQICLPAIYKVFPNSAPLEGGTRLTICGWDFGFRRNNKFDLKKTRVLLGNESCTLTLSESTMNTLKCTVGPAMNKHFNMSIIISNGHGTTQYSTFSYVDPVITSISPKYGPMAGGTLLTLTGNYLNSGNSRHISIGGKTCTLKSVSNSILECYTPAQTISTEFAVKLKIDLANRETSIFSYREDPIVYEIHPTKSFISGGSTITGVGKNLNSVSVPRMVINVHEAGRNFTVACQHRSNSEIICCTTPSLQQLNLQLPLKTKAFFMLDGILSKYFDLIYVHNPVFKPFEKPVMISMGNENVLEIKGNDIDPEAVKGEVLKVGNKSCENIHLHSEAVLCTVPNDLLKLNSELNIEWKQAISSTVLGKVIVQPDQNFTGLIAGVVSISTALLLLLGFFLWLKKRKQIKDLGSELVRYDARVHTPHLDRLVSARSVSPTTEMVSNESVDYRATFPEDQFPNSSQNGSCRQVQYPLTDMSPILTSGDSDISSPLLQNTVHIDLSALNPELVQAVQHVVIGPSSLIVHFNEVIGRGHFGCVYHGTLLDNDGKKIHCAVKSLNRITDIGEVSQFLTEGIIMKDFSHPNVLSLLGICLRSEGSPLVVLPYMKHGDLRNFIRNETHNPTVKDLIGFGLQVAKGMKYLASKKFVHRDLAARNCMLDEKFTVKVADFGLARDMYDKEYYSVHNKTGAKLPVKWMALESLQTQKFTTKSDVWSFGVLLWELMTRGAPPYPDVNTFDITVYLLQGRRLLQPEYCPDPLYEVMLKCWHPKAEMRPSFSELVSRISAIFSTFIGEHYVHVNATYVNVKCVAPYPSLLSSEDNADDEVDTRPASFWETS

[8] = target: Platelet-derived growth factor receptor alpha (Homo sapiens, UniProt P16234); assay: Inhibition of PDGFRalpha (unknown origin) using FAM-labeled peptide as substrate preincubated for 5 to 10 mins followed by substrate/ATP addition measured after 30 to 60 mins by mobility shift assay; method in brief: as §1
[9] = AUC (0 to 24 hrs) in Sprague-Dawley rat plasma at 6 mg/kg, po by UPLC-MS/MS analysis; format: ADME, organism-based; set-up: dose 6 mg/kg, time < 24 hr, route oral
Method in brief: (§3)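 Male Sprague-Dawley rats (180-220 g) were fasted overnight with free access to water. Dosing was intravenous (n=2) or oral at 6 mg/kg (n=3). Heparinized blood was drawn from 0 to 1440 min. Plasma was frozen at -20°C, then precipitated with acetonitrile containing internal standard, centrifuged and analysed by UPLC-MS/MS.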

SNU-5 = assay: Antitumor activity against human SNU5 cells xenografted in BALB/c athymic nude mouse assessed as percent tumor regression at 0.3 mg/kg, po administered once daily for 2 weeks; format: functional
Method in brief: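 Nude BALB/c mice, 5-6 weeks old, under SPF conditions, were implanted s.c. in the right flank with 6×10^6 SNU-5 cells. Groups were sorted at 100-200 mm³, n=6, with vehicle controls. Oral dosing once daily for 2 weeks. Percent tumor regression = 100% × (treated day 0 − treated final)/treated day 0. Mean±SEM, Student's t-test.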

[10] = target: Vascular endothelial growth factor receptor 2 (Homo sapiens, UniProt P35968); assay: Inhibition of VEGFR2 (unknown origin) using FAM-labeled peptide as substrate preincubated for 5 to 10 mins followed by substrate/ATP addition measured after 30 to 60 mins by mobility shift assay; method in brief: as §1
Vascular endothelial growth factor receptor 2, sequence (P35968 whole entry): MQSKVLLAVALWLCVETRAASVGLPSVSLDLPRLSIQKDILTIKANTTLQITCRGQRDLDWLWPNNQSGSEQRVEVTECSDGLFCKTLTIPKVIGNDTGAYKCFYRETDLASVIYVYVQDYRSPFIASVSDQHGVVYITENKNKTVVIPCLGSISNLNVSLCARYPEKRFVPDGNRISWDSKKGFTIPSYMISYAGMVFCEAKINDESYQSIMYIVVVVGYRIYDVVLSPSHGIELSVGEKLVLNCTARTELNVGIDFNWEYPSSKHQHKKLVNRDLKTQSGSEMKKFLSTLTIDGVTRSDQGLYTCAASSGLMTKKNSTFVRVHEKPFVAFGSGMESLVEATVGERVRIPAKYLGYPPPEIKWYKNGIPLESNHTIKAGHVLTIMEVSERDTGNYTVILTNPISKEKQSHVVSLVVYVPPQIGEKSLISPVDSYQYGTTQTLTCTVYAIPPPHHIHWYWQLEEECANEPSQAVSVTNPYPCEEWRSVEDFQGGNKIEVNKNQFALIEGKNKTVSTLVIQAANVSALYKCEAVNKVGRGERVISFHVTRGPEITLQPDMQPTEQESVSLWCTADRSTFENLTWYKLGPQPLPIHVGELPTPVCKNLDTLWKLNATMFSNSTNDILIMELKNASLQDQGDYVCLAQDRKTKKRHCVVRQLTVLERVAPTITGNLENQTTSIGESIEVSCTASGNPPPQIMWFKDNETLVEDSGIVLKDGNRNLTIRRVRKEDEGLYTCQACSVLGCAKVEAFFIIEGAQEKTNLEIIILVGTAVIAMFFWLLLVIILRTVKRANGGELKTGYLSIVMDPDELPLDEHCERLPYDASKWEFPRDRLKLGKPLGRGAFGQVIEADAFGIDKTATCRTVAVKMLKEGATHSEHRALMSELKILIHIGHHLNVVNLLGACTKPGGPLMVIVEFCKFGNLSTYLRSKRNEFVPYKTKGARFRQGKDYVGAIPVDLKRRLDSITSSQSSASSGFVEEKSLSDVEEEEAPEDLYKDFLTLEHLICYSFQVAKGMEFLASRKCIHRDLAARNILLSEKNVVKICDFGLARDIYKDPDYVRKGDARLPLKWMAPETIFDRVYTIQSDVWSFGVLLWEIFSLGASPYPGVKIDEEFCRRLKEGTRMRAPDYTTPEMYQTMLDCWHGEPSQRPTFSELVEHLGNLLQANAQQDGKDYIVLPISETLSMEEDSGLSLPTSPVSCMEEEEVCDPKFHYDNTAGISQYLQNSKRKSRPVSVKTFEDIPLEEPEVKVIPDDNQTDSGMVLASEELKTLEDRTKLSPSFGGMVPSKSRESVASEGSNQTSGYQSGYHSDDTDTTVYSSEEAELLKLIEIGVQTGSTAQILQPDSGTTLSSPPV

CYP2D6 = CYP2D6 (Homo sapiens, UniProt P10635); assay: Time dependent irreversible inhibition of CYP2D6 in human liver microsomes at 10 uM preincubated with compound followed by NADPH addition by LC-MS/MS analysis; format: ADME; conditions: liver microsomes
Method in brief: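 HLM (0.2 mg/ml) with 10 µM compound were preincubated 0, 5, 10 or 20 min at 37°C with 1 mM NADPH or PBS. Substrate cocktail (halved concentrations) plus NADPH was then added for 10 min. Metabolites were measured by LC-MS/MS. Kobs is the slope of relative activity versus preincubation time.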

[11] = Cmax in Sprague-Dawley rat plasma at 6 mg/kg, po by UPLC-MS/MS analysis; format: ADME, organism-based; set-up: dose 6 mg/kg, route oral; method in brief: as §3
NCI-H1993 [12] = assay: Growth inhibition of human NCI-H1993 cells after 72 hrs by CCK-8 assay; format: functional, cell-based; conditions: nci-h1993
NCI-H1993 [13] = assay: Antitumor activity against human NCI-H1993 cells xenografted in BALB/c athymic nude mouse assessed as tumor growth inhibition at 1 mg/kg, po administered once daily for 3 weeks; format: functional; conditions: 504 h, read-out: TGI; method in brief: as §2
[14] = target: Receptor tyrosine-protein kinase erbB-4 (Homo sapiens, UniProt Q15303); assay: Inhibition of ERBB4 (unknown origin) using FAM-labeled peptide as substrate preincubated for 5 to 10 mins followed by substrate/ATP addition measured after 30 to 60 mins by mobility shift assay; method in brief: as §1
Mus musculus [15] = assay: Toxicity in BALB/c athymic nude mouse xenografted with human NCI-H1993 cells assessed as body weight loss at 0.1 to 10 mg/kg, po administered once daily for 3 weeks; format: organism-based; conditions: in vivo, 504 h
Method in brief: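 Female/male BALB/c nude mice (5-6 weeks, SPF). NCI-H1993 cells (7×10^6 in 140 µL) or SNU-5 cells (6×10^6 in 200 µL) injected s.c. into the right flank. Dosing started at mean tumour volume 150-250 mm³ (NCI-H1993) or 100-200 mm³ (SNU-5). Randomized, n = 7 (NCI-H1993) or 6 (SNU-5) per group. Oral dosing once daily; vehicle controls. Body weight and signs of toxicity monitored during treatment.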

[16] = Half life in Sprague-Dawley rat plasma at 1 mg/kg, iv by UPLC-MS/MS analysis; format: ADME, organism-based; method in brief: as §3
Ephrin type-A receptor 2 = Ephrin type-A receptor 2 (Homo sapiens, UniProt P29317); assay: Inhibition of EPHA2 (unknown origin) using FAM-labeled peptide as substrate preincubated for 5 to 10 mins followed by substrate/ATP addition measured after 30 to 60 mins by mobility shift assay; method in brief: as §1
Ephrin type-A receptor 2, sequence (P29317 whole entry): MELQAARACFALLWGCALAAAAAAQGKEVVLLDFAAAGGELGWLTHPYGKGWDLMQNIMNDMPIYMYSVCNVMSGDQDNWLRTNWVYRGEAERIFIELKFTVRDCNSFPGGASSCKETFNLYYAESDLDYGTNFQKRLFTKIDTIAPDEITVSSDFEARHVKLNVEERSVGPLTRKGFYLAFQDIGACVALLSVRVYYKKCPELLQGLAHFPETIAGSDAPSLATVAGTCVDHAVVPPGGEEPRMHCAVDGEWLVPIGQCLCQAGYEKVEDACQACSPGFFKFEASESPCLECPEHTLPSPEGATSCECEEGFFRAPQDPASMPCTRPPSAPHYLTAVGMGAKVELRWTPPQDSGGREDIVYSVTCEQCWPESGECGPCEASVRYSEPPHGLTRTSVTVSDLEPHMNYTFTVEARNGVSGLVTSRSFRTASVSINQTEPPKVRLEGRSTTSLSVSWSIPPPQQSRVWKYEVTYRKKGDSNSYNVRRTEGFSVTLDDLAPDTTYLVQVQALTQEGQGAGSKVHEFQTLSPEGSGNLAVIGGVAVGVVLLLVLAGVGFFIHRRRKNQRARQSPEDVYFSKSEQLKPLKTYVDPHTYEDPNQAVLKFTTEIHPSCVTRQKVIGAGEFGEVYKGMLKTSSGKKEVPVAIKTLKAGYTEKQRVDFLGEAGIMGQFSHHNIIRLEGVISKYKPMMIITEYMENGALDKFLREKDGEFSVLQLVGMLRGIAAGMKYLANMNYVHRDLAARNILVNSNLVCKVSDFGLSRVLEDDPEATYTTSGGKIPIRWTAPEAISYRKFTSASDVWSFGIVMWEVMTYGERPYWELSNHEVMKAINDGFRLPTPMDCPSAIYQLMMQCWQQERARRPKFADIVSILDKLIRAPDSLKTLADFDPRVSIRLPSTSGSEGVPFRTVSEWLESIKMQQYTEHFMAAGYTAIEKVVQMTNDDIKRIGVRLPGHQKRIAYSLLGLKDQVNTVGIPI

With `CC(c1cc2cc(-c3cnn(C)c3)cnc2cc1F)n1nnc2ncc(-c3cnn(CCO)c3)nc21` (stereo in doubt; 14) as the compound, how does the microsomal CLint at 1 µM [1] read?
Its microsomal CLint at 1 µM is 5 µL/min/mg.

And the IC50 [2]?
Its IC50 is greater than 30 µM.

What about the Activity (Mus musculus [3]) of the same compound?
Its Activity is “Non-Toxic”.

What about the inhibition in vivo at 0.1 mg/kg (NCI-H1993 [4]) of the same compound?
The inhibition in vivo at 0.1 mg/kg was 55.5%.

What about the IC50 [5] of the same compound?
Its IC50 is 0.731 µM.

What about the remaining at 0.5 h, 1 µM [6] of the same compound?
Its remaining at 0.5 h, 1 µM is 95%.

And the IC50 [7]?
Its IC50 is 0.0006 µM.

What about the IC50 [8] of the same compound?
The IC50 was 2.36 µM.

And the AUC(0-t) at 24 h [9]?
The AUC(0-t) at 24 h was 1250 ng·h/mL.

And the Activity (SNU-5)?
The Activity was 34%.

And the IC50 [10]?
Its IC50 is 18.4 µM.

And the inhibition at 10 µM (CYP2D6)?
Its inhibition at 10 µM is less than 50%.

What about the Cmax [11] of the same compound?
Its Cmax is 135 ng/mL.

And the IC50 (NCI-H1993 [12])?
Its IC50 is 0.0011 µM.

And the inhibition in vivo at 1 mg/kg (NCI-H1993 [13])?
The inhibition in vivo at 1 mg/kg was 78.7%.

What about the IC50 [14] of the same compound?
The IC50 was greater than 30 µM.

What about the Activity (Mus musculus [15]) of the same compound?
The Activity was “Non-Toxic”.

And the half-life [16]?
The half-life was 3.7 h.

And the IC50 (Ephrin type-A receptor 2)?
Its IC50 is greater than 30 µM.
